Where two headings read alike, the source gives them in different places.
Legend:
CD8+ T cells = assay: T cell IFNγ secretion assay; format: cell-based, mouse; details: for EC50: Mus musculus, T-cell
F4/80+ macrophages = assay: Mouse macrophage assay; format: cell-based; details: 10 µM NECA
CD103+ DC [1] = assay: CD103+ DC mouse bone marrow differentiation cultures; format: cell-based
CD103+ DC [2] = assay: Pinocytosis assay; format: cell-based, mouse
Procedure, shortened: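 1e6 iDCs were incubated with Alexa 488–ovalbumin (50 µg/mL final) in complete T cell medium for 30 min at 37°C, with 4°C as negative control. Cells were washed twice in ice-cold DPBS, kept chilled and analysed by flow cytometry.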

CD103+ DC [3] = assay: Analysis of antigen presentation; format: cell-based, mouse
OT-1 CD8+ T cells [4] = assay: CD103+ DC co-culture with OT-1 CD8+ T cells; format: cell-based, mouse
monocyte-derived DCs = assay: Antigen-specific priming of HLA-A*0201 Melan-A CD8+ T cells; format: cell-based, human
MCA205 tumors = MCA205 tumors in immunodeficient NSG mice; format: in vivo, mouse; details: AZD4635 and anti-PD-L1 (D265A)
Procedure, shortened: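 NSG mice got MCA205 cells sc (1×10^6 in PBS, right flank), with randomisation at 50–90 mm3. Treatment was oral test compound nanosuspension plus anti-PD-L1 (mIgG1 D265A, ip 10 mg/kg twice weekly). Tumor volume was measured twice weekly.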

MC38-OVA tumors [5] = assay: MC38-OVA syngeneic tumor model; format: in vivo, mouse
Procedure, shortened: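 C57BL/6 mice bore sc MC38-OVA (5×10^5 cells in PBS) and were randomised at 80–100 mm3. Anti-CD8 or rat IgG2b isotype was injected every 3 days. Mice also got oral test compound 50 mg/kg twice daily plus anti-PD-L1 10 mg/kg ip twice weekly. Tumor volume was tracked twice weekly.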

MC38 tumors [6] = assay: Gene expression analysis of MC38 tumors; format: in vivo, mouse; details: 14 days treatment
Procedure, shortened: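 Mice bearing sc MC38 tumors were treated with test compound for 14 days. Tumor gene expression was profiled with the NanoString Mouse PanCancer Immune Profiling Panel.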

MC38 tumors [7] = assay: Tumor immunophenotyping flow cytometry of MC38 tumors; format: in vivo, mouse
MC38-OVA tumors [8] = assay: Ex vivo stimulation cytokine flow cytometry of MC38-OVA tumors; format: in vivo, mouse; details: for IFN-γ, TNF-α, IL-2, granzyme B and CD107a on CD8+ T cells: PMA/ionomycin ex vivo stimulation
Procedure, shortened: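 Dissociated MC38-OVA tumor cells were plated at 2–4e5 live cells/well in complete T cell medium. […] CD8+ T and NK cell cytokines and CD107a were then read by flow cytometry.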

tumor draining LN cells = assay: ELISpot assay of tumor draining lymph node cells; format: in vivo, mouse; details: combination with anti-PD-L1; MC38-OVA tumor-bearing mice
OT-1 CD8+ T cells [9] = assay: Ex vivo CD103+ DC isolation and OT-I T cell co-culture; format: in vivo, mouse; details: CD103+ DC from TdLN of MC38-OVA mice
[10] = 5 μM NECA, dead MC38-OVA tumor cells
[11] = DC differentiated with 5 µM NECA, loaded with SIINFEKL peptide
[12] = whole ovalbumin protein, AZD4635+NECA
[13] = AZD4635 + NECA, dead MC38-OVA tumor cells

CCNC(=O)[C@H]1O[C@@H](n2cnc3c(N)ncnc32)[C@H](O)[C@@H]1O [NECA, 5′-(N-ethylcarboxamido) adenosine]
suppression of IFN-γ secretion (CD8+ T cells; 1 µM NECA, CD3/CD28 beads): 80% | suppression of MHCII expression relative to DMSO-treated controls (F4/80+ macrophages): > 90% | CD103+ cells (CD103+ DC [1]; 5 µM NECA, untreated 80%): 57% | reduction of fluorescent OVA uptake (CD103+ DC [2]; NECA 5 µM): ~50% | antigen presentation compared with untreated CD103+ DC (CD103+ DC [3]; SIINFEKL pulsed cultures, NECA 5 µM): less than a third | antigen presentation compared with untreated cells (CD103+ DC [3]; whole ovalbumin protein, NECA 5 µM): a log-fold reduced | reduction of CD107a response (OT-1 CD8+ T cells [4]; [10]): 75% | reduction of IFN-γ response (OT-1 CD8+ T cells [4]; [10]): 75% | reduction of CD107a expression by OT-1 CD8+ T cells (OT-1 CD8+ T cells [4]; [11]): 72% | reduction of IFN-γ secretion by OT-1 CD8+ T cells (OT-1 CD8+ T cells [4]; [11]): 60% | Melan-A26-35 tetramer positive CD8+ T cells (monocyte-derived DCs): 2.5% | reduction of cross-priming function of DCs (monocyte-derived DCs; 5 µM NECA): greater than 90%

Cc1cc(-c2nnc(N)nc2-c2ccc(F)cc2)cc(Cl)n1 [AZD4635]
EC50 (CD8+ T cells; read-out: EC50 restoration of IFN-γ secretion, 0.1 µM NECA): 53 nM | EC50 (CD8+ T cells; read-out: EC50 restoration of IFN-γ secretion, 1 µM NECA): 598 nM | restoration of IFN-γ secretion (CD8+ T cells; in presence of NECA): back to baseline levels | antitumor activity in immunodeficient mice (MCA205 tumors): completely abrogated | tumor efficacy of combination (MC38-OVA tumors [5]; AZD4635 50 mg/kg twice daily with αPD-L1 10 mg/kg): appreciable beneficial combination effect | antitumor activity after depletion of CD8 T cells (MC38-OVA tumors [5]; AZD4635+PD-L1 treatments, antimouse CD8 antibody): completely abrogated | expression of genes associated with immune activation relative to vehicle (MC38 tumors [6]): upregulated expression | MHCII and CD86 expression on CD11c+ DCs and F4/80+ macrophages (MC38 tumors [7]; 14 days, single agent): increased expression | intratumoral frequencies of DCs and macrophages (MC38 tumors [7]; 14 days, single agent): did not increase | frequency of infiltrating CD8+ cytotoxic lymphocytes compared with vehicle (MC38 tumors [7]; in combination with anti-PD-L1): significantly increased | NK cell IFN-γ production (MC38-OVA tumors [8]; combination with anti-PD-L1): minimal increase | NK cell TNF-α production and CD107a expression (MC38-OVA tumors [8]; combination with anti-PD-L1): strong increase | IFN-γ, TNF-α, IL-2, granzyme B and CD107a on CD8+ T cells (MC38-OVA tumors [8]; combination with anti-PD-L1): most significantly increased | IFN-γ, TNF-α, IL-2, granzyme B and CD107a on CD8+ T cells (MC38-OVA tumors [8]; single agent): all enhanced | IFN-γ response to OVA and p15E peptides (tumor draining LN cells): Strong activation of IFN-γ | differentiation into CD103+ DC (CD103+ DC [1]; 3 µM AZD4635 then NECA): able to differentiate into CD103^+ DC efficiently | rescue of fluorescent OVA uptake (CD103+ DC [2]; AZD4635 3 µM with NECA): almost to levels in untreated control | rescue of antigen presentation compared with NECA treatment (CD103+ DC [3]; SIINFEKL pulsed cultures, AZD4635 3 µM + NECA): twofold | antigen presentation level versus untreated CD103+ DCs (CD103+ DC [3]; [12]): restored to a level comparable to untreated | increase of antigen presentation compared with NECA (CD103+ DC [3]; [12]): nearly fivefold | restoration of CD107a and IFN-γ (OT-1 CD8+ T cells [4]; AZD4635 + NECA, SIINFEKL peptide): comparable to untreated cells | CD107a response relative to responses elicited by untreated cells (OT-1 CD8+ T cells [4]; [13]): 87% | IFN-γ response compared with untreated cells (OT-1 CD8+ T cells [4]; [13]): not statistically different | proliferation of OT-1 CD8+ T cells (OT-1 CD8+ T cells [9]; anti-PD-L1+AZD4635 combination): 53% | proliferation of OT-1 CD8+ T cells (OT-1 CD8+ T cells [9]; single agent, vehicle 5.8%): 28% | Melan-A26-35 tetramer positive CD8+ T cells (monocyte-derived DCs; 5 µM NECA, AZD4635 3 µM where given, tabulated, 4 donors, no NECA 32%): 16%
